According to BindingDB's records for doi:10.1016/j.ejmech.2011.01.016 (National Institute of Pharmaceutical Education and Research, 2011):

These compounds were tested against Reverse transcriptase (Human immunodeficiency virus 1, UniProt Q9WKE8) (assay: Inhibition of Human immunodeficiency virus 1 NL4.3 reverse transcriptase activity).
In short: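 Colorimetric HIV-1 reverse transcriptase inhibition assay run with a commercial RT assay kit per the manufacturer's protocol; nevirapine positive control; IC50 determined.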

| SMILES | IC50 |
| --- | --- |
| COc1cc2c(cc1O)-c1cc3ccc(OC)c(OC)c3c[n+]1CC2 [2-hydroxy-3,9,10-trimethoxy-5,6-dihydroisoquino[3,2-a]isoquinolinium] | 171 µM |
| COc1ccc2cc3[n+](cc2c1OC)CCc1cc2c(cc1-3)OCO2 [Berberinechloride] | 297 µM |
| COc1cc2c(cc1O)CC[n+]1cc3c(OC)c(OC)ccc3cc1-2 [jatrorrhizine] | 209 µM |
